Data reported in ChEMBL document CHEMBL4513216, “Probing the Open Global Health Chemical Diversity Library for Multistage-Active Starting Points for Next-Generation Antimalarials” (ACS Infect Dis, 2020).

Assay: Toxicity liver stage against HepG2, at 10uM
Format: cell-based
Design: test concentration 10 uM, cell line HepG2-A16-CD81EGFP
Conditions: human, HepG2-A16-CD81EGFP cells; read-out: INHIBITION
Outline: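 Uninfected HepG2-A16-CD81EGFP cells, 3 × 10^3 per well, 1536-well, plated on prespotted compound at 10 μM final, parasite-free screening media added to match infected plates; puromycin 10 μM positive, DMSO 0.5% negative; run in parallel with 48 h PbLuc assay at 37 °C, 5% CO2; viability by CellTiter-Glo luminescence, normalized to controls.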

Cc1ccc(CN2CCC3(CC2)CN(c2ccccc2)C(=O)CO3)o1
cytotoxicity at 10 µM: -116%

CN(C)C(=O)c1ccc2c(c1)N(C)C(CC(=O)NCCC(C)(C)C)CO2 (stereo not given)
cytotoxicity at 10 µM: -0.8%

COc1ccc2nnc(C(=O)NC3CCCC3)nc2c1
cytotoxicity at 10 µM: 6.17%

O=C(CN1CCc2c(ncn2C2CC2)C1)NC1CCN(C2CC2)CC1
cytotoxicity at 10 µM: -8.44%

CCC1=NN2C(=N)C(=Cc3cccn3-c3ccc(Cl)cc3)C(=O)N=C2S1
cytotoxicity at 10 µM: 7.92%

Cc1cnc(N2CCC3(CC2)CN(c2ccsc2)C(=O)CO3)nc1
cytotoxicity at 10 µM: 7.34%

CNCc1nc(-c2ccc3c(c2)OCO3)c[nH]1
cytotoxicity at 10 µM: 3.44%

Cc1cc(C)n(CC2CCCN2C(=O)c2c[nH]c(=O)c(Cl)c2)n1 (stereo not given)
cytotoxicity at 10 µM: 1.53%

OC1CCN(Cc2ccc(CNc3ccc(Cl)cn3)cc2)CC1
cytotoxicity at 10 µM: 0.313%

Cc1cc(CN2CCN(C(C)C(=O)NCc3cccs3)CC2)no1 (stereo not given)
cytotoxicity at 10 µM: -0.335%

Fc1ccccc1Oc1nccnc1C1CCCN(C2CCOCC2)C1 (stereo not given)
cytotoxicity at 10 µM: -9.4%

Cc1ccc(C(NC(=O)C2CCC(O)CC2)c2cccnc2)cc1C (stereo not given)
cytotoxicity at 10 µM: 24.2%

O=C(c1cn2cc(Cl)ccc2n1)N1CCC(CCn2cccn2)CC1
cytotoxicity at 10 µM: -10.2%

CCn1c(C2CCCNC2)nn(CCn2cncn2)c1=O (stereo not given)
cytotoxicity at 10 µM: -18.1%

Cc1cc(-n2cccn2)ccc1CN1C[C@@H](CN(C)C)[C@@H](CO)C1
cytotoxicity at 10 µM: -9.4%

CN(C)S(=O)(=O)N1CC[C@]2(O)CCN(c3cc(C#N)ccn3)C[C@@H]2C1
cytotoxicity at 10 µM: 12.3%

Cc1nc(C)n(C2CCCN(C(=O)CCn3ccnn3)C2)n1 (stereo not given)
cytotoxicity at 10 µM: -0.649%

O=C(CCc1cc2n(n1)CCCN(C(=O)[C@H]1CCCO1)C2)NC1CC1
cytotoxicity at 10 µM: 4.78%

CCc1ccc(CN2CCOC(Cc3cccc(F)c3)C2)nc1 (stereo not given)
cytotoxicity at 10 µM: -2.33%

N#Cc1ccc(N2CCCC2Cn2cncn2)nc1 (stereo not given)
cytotoxicity at 10 µM: 6.05%

CCNC(=O)NC(=O)CN1CCCC1c1nc(C2CCCCC2)co1 (stereo not given)
cytotoxicity at 10 µM: 8.08%

COCCC1COC2(CCN(C(=O)Cc3ccccc3)CC2)C1 (stereo not given)
cytotoxicity at 10 µM: -69.2%

COc1c(CNCCC(=O)NC2CCCC2)c(C(C)C)nn1C
cytotoxicity at 10 µM: -4.41%

COCC1CN(C(=O)CC2Cc3ccccc3C2)Cc2c1cnn2C (stereo not given)
cytotoxicity at 10 µM: -75.4%

CC[C@H](C)[C@H](NC(=O)c1ccc(-n2cnnn2)cc1)C(=O)OC
cytotoxicity at 10 µM: 9.09%

CC(C)c1ccc(S(=O)(=O)NC2(CC(N)=O)CCC2)cc1
cytotoxicity at 10 µM: -2.77%

CN(CCO)Cc1nnc(C2CCN(C(=O)C3CCOCC3)CC2)n1C
cytotoxicity at 10 µM: 2.01%

Cc1ccc(-c2c[nH]c([C@@H]3COCCN3Cc3cccnc3)n2)cc1
cytotoxicity at 10 µM: 0.283%

COCCN1CCN(Cc2cnc(C)nc2)CC1
cytotoxicity at 10 µM: -22.8%

O=C(N[C@@H]1CCN(Cc2cccc3nonc23)C[C@H]1O)c1cccnc1
cytotoxicity at 10 µM: -2.3%

O=C(c1ccno1)N1CCOC[C@H](Oc2ccc(C(F)(F)F)cc2)C1
cytotoxicity at 10 µM: 1.48%

CC(CNC(=O)N1CCN(c2cnccn2)CC1)Cc1cccs1 (stereo not given)
cytotoxicity at 10 µM: 1.7%

CC(C)=CCN1CCN(C(=O)C2CCS(=O)(=O)C2)CC1 (stereo not given)
cytotoxicity at 10 µM: -90.5%

CC(C)(C)OC(=O)N1CCC[C@H](NCc2cc[nH]c2)C1
cytotoxicity at 10 µM: 1.05%

OCCOc1cc(F)ccc1NCc1nc(-c2ccoc2)no1
cytotoxicity at 10 µM: -46.9%

CC(=O)c1cc(CN2C[C@@H](C(=O)O)[C@H](c3cccnc3)C2)cs1
cytotoxicity at 10 µM: 4.11%

COCCN1CCOCC2(C1)CN(C(=O)c1conc1C)CCO2 (stereo not given)
cytotoxicity at 10 µM: 7.1%

Cn1cccc1-c1cc(C(=O)N2CCCCC2c2ccc(F)cc2)[nH]n1 (stereo not given)
cytotoxicity at 10 µM: -2.8%

O=C(c1ccc(=O)[nH]n1)N1CCc2ccccc21
cytotoxicity at 10 µM: 37.9%

COCC(=O)N[C@H](C)c1c(-c2ccc(OC)cc2)noc1C(=O)O
cytotoxicity at 10 µM: 0.588%

CCCc1n[nH]c(C2CN(C(=O)c3n[nH]c4ccccc34)CCO2)n1 (stereo not given)
cytotoxicity at 10 µM: -1.39%

Cc1c[nH]c(CN2CCC3(CCCN(Cc4ccc(F)c(F)c4)C3)C2)n1 (stereo not given)
cytotoxicity at 10 µM: -7.22%

CN(C)Cc1nnc2n1CCN(Cc1cccnc1)C2
cytotoxicity at 10 µM: -0.588%

CCc1nc(CN(C)CC2CCN(CCO)CC2)no1
cytotoxicity at 10 µM: -9.68%

Cc1ncsc1CCN(C)C(=O)C(c1cccnc1)N1CCOCC1 (stereo not given)
cytotoxicity at 10 µM: -6.02%

Cc1nn(C)c(C)c1-c1ccnc(N(C)Cc2noc(C(C)C)n2)n1
cytotoxicity at 10 µM: 26.4%

COCCN(C)c1ccc(NCc2cccnc2)nc1
cytotoxicity at 10 µM: -9.9%

CC1=N[C@@]2(CC[C@@H]3CN(Cc4cccc(Cl)c4)C[C@@H]32)C(=O)N1CC1CC1
cytotoxicity at 10 µM: 0.758%

Cc1ncsc1CCC(=O)N1CCCC1c1cccnc1 (stereo not given)
cytotoxicity at 10 µM: 13.4%

NC(=O)c1cccc(-c2cnc(C3CCCNC3)cn2)c1 (stereo not given)
cytotoxicity at 10 µM: -0.055%

CCCS(=O)(=O)N1CCN(Cc2ccco2)CC1
cytotoxicity at 10 µM: 4.28%

O=C(c1ccccc1F)N1CC(c2nc(-c3ccc[nH]c3=O)no2)C1
cytotoxicity at 10 µM: 2.21%

Cc1cc(C)n(-c2ccc(C(=O)NCC(CO)Cc3cccs3)cc2)n1 (stereo not given)
cytotoxicity at 10 µM: 6.64%

O=c1[nH]c(-c2ccccn2)nc2c1CCN(S(=O)(=O)N1CCCC1)C2
cytotoxicity at 10 µM: 8.85%

COc1ccc(CCNc2cc(-c3nc(C)no3)ccn2)cc1OC
cytotoxicity at 10 µM: 3.39%
